H9c2 TAG inh: triacylglycerol accumulation inhibition | H9c2 cells, Nile Red lipid (TAG) fluorescence; cells loaded with 200 µM oleic acid | 230,000 compounds, 0.66% hits | AID 651582 | inhibition, % at 12.5 µM;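 active = pattern-corrected inhibition of lipid staining of at least 50% with the nuclear-stain viability signal not falling by more than 50%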
NTR1 ag: activates human neurotensin receptor 1 | NTR1-U2OS beta-arrestin-GFP spot imaging, agonist mode | 330,000 compounds, 0.17% hits | activation, % at 20 µM | AID 493036;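 active = activation at or above 40% of the spot to cytoplasm intensity ratio, with at least 20 cells analyzed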
MC4R antag cAMP: antagonists of human melanocortin 4 receptor (MC4R); inhibition, % at 6.5 µM; 360,000 compounds, 0.48% hits; MC4R-expressing cells, MTII-stimulated cAMP, LANCE TR-FRET; AID 540295;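 active = inhibition above its plate's cutoff, the mean of tested wells on that plate plus 3 SD, cut at about 29% in these data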
Target sequence (P32245 whole entry, looked up): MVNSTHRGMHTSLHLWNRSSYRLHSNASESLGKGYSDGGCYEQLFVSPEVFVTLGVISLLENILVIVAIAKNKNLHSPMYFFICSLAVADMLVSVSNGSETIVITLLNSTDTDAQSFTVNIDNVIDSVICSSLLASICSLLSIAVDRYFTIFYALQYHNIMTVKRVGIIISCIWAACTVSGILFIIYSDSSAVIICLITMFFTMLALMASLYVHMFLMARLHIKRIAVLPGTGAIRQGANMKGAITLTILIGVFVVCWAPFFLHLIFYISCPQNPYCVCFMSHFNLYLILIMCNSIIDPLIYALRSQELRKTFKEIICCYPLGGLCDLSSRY
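Material – human MC4R-expressing U2OS cells · Repeats – no replicates · Detection – TR-FRET with Eu-cAMP and labeled anti-cAMP, 671 nm · Times – compound 30 min, challenge 1 h, detection 1 h · Compound – single nominal compound dose of 6.5 µM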
TbMetRS inhib: Trypanosoma brucei MetRS inhibition; inhibition, % at 11.9 µM; 360,000 compounds, 0.4% hits; purified T. brucei MetRS, ATP depletion, Kinase-Glo luminescence;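 active = inhibition above a per-plate cutoff of the control wells' mean inhibition plus 3 SD, cut at about 5.5% in these data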
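Dosing: 11.9 µM compound single dose, 0.9% DMSO; Assay system: purified T. brucei MetRS enzyme; Measured by: Kinase-Glo luciferase luminescence reporting remaining unconsumed ATP; Schedule: 15 min plus 2 h at 25 °C.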
aDG glyco up: increases alpha dystroglycan glycosylation; Pro5-aDG cells, alpha-DG glycosylation AlphaScreen (IIH6); 0% Pro5, 100% B10-LARGE cell signal; activation, % at 10 µM; 360,000 compounds, 0.22% hits;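 active = activation of at least 8% versus controls, or a plate z-score of at least 8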;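 note: Pro5 are CHO cells carrying HIG-tagged alpha-DG that lacks glycosylation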
MC4R barr agon: agonists of human melanocortin 4 receptor (MC4R) beta-arrestin; activation, % at 8.9 µM; U2OS MC4R beta-arrestin complementation, luminescence; percent of melanotan II response, DMSO zero; P32245; 360,000 compounds, 0.98% hits;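 active = activation above a per-plate cutoff, the mean activation of sample wells on that plate plus 3 SD, cut at about 8% in these data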
TAG conf: confirmation of triacylglycerol accumulation inhibitors; shares compounds with H9c2 TAG inh; H9c2 lipid accumulation, Nile Red fluorescence; cells loaded with 200 µM oleic acid; AID 651629; 990 compounds, 71% hits; inhibition, % at 12.5 µM;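 active = mean inhibition across replicates of 40% or more; inactive = mean inhibition below 40%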
Of the large screens only hits and unclear results are named; the others gave an inactive call (follow-up assays come after a bar, where shown). In the library only some 2.4% were active in any assay of this set; here they are far more common.

CC(C)c1ccc2c(c1)C(c1ccc(N3CCOCC3)cc1)=NNC(c1cccs1)=N2	H9c2 TAG inh 52 | TAG conf inactive
CCc1ccc(-c2nc(C(N)=O)c3[nH]c(=O)n(-c4ccccc4OC)c3n2)cc1	H9c2 TAG inh 73 | TAG conf 91
O=C(c1ccoc1)N1CCN(c2cc(-c3cccc(F)c3)nc3cc(-c4cccc(Cl)c4)nn23)CC1	H9c2 TAG inh 57 (no result: NTR1 ag) | TAG conf 49
CC1CC(C)CN(S(=O)(=O)c2ccc3c(c2)oc(=O)n3CC(=O)NCCCOC(C)C)C1 (configuration not stated)	none (no result: H9c2 TAG inh)
CCOC(=O)c1ccc(NC(=O)c2nc(S(=O)(=O)Cc3ccccc3)ncc2Cl)cc1	none (no result: H9c2 TAG inh)
COc1ccc(CN2CC[C@@H]3CN(C(C)=O)[C@H](c4ccccc4Br)C[C@@H]32)cc1	none (no result: H9c2 TAG inh, NTR1 ag, MC4R antag cAMP, MC4R barr agon)
CCNC(=O)C1(C)CCN(C(=O)c2ccc(N(C)C)cc2)C1 (configuration not stated)	none (no result: NTR1 ag)
CCOc1ccc(CC2c3cc(OCC)c(OCC)cc3CCN2C(=O)c2cc(OC)c(OC)c(OC)c2)cc1OCC (configuration not stated)	H9c2 TAG inh 62 | TAG conf inactive
Cc1onc(-c2ccc(Cl)cc2Cl)c1-c1csc(N/N=C/c2ccccc2)n1	H9c2 TAG inh 61 | TAG conf 42
Nc1c(-c2ccc(C(F)(F)F)cc2)nc2ncccn12	none (no result: H9c2 TAG inh, NTR1 ag, MC4R antag cAMP, MC4R barr agon)
CC(C)CNS(=O)(=O)c1ccc(CCC(=O)Nc2cc(Cl)ccc2Oc2ccccc2)cc1	H9c2 TAG inh 55 | TAG conf inactive
O=C(CSc1nc(-c2ccco2)cc(C(F)(F)F)n1)Nc1ccc2c(c1)CCC2	H9c2 TAG inh 52 | TAG conf inactive
Cc1nn(-c2ccccc2)c2c1C(c1ccc(O)c(O)c1)N1C(=N2)C(Nc2ccccc2)=Nc2ccccc21 (configuration not stated)	none
O=C(CCC1CCCC1)Nc1ccc(OCC(=O)N2CCOCC2)cc1	H9c2 TAG inh 51 | TAG conf inactive
Cn1nc(-c2ccc(Cl)cc2)c2cc(C(=O)NC3CC3)sc21	H9c2 TAG inh 76 | TAG conf 70
CC1(Cc2ccccc2OC(F)(F)F)C(=O)Nc2c(Cl)ccc(Cl)c21 (configuration not stated)	none (no result: NTR1 ag)
Cc1cc(N/N=C/c2cccc(Cl)c2)nc(-n2nc(C)cc2C)n1	H9c2 TAG inh 52.9 | TAG conf 40.5
O=C(NCc1cccc(C(F)(F)F)c1)C1C(=O)Nc2ccccc2C(=O)N1Cc1ccccc1 (configuration not stated)	none (no result: H9c2 TAG inh, NTR1 ag, MC4R antag cAMP, MC4R barr agon)
CC(C)(C)OC(=O)N1CCC(CC2CC(c3ccc(Cl)cc3)=NO2)(C(=O)NCC2CCCCC2)CC1 (configuration not stated)	H9c2 TAG inh 66.6 | TAG conf inactive
CCCNC(=O)c1cc2c(c(-c3cccc(-c4ccccc4F)c3)n1)[C@@H](CCO)N(C(=O)CC1CC1)C2	none (no result: H9c2 TAG inh, NTR1 ag, MC4R antag cAMP, MC4R barr agon)
NC(=S)Nc1cccc(Cl)c1	none (no result: H9c2 TAG inh)
CC1(Cc2cccc(C#N)c2)C(=O)Nc2c(Cl)cccc21 (configuration not stated)	none (no result: NTR1 ag)
Cc1sc(NC(=O)c2cccc([N+](=O)[O-])c2)c(C(N)=O)c1-c1ccc(C(C)(C)C)cc1	H9c2 TAG inh 81.9 | TAG conf inactive
COC(=O)c1cc(OC)c(OC)cc1N	none
CC(=O)Nc1cccc(NC(=O)CCCC2CCCCC2)c1	none
CC(C)c1ccc(NC(=O)Nc2nc(C(N)COCc3ccccc3)cs2)cc1 (configuration not stated)	H9c2 TAG inh 83.4 (no result: NTR1 ag) | TAG conf 101.5
Cc1cc(CN2CCC(N3CCC(C(=O)NC4CC4)CC3)CC2)cc(C)c1O	none
CCOC(=O)c1cc(-c2csc(-c3ccc(C(C)(C)C)cc3)n2)on1	none
CCOC(=O)c1ccc(O)c(-n2cc3c(c2-c2ccccc2)c(=O)n(C)c(=O)n3C)c1	none (no result: H9c2 TAG inh, NTR1 ag, MC4R antag cAMP, MC4R barr agon)
COC(=O)[C@]12CCCCC=C1N(Cc1ccco1)C(=O)[C@H](CC(=O)NCc1cccs1)C2	none (no result: H9c2 TAG inh, NTR1 ag, MC4R antag cAMP, MC4R barr agon)
COC(=O)c1c(NC(NC(=O)C(C)(C)C)C(Cl)(Cl)Cl)sc2c1CCC2 (configuration not stated)	H9c2 TAG inh 59 | TAG conf 65
CCOC(=O)C(C)Oc1cccc2c(=O)n(CC(=O)NCc3ccc4c(c3)OCO4)ccc12 (configuration not stated)	H9c2 TAG inh 54 | TAG conf 55
CC1C(=O)N(Cc2cn(Cc3ccco3)nn2)CCS(=O)(=O)N1Cc1ccc(-c2ccccc2C(F)(F)F)cc1 (configuration not stated)	none (no result: H9c2 TAG inh, NTR1 ag, MC4R antag cAMP, MC4R barr agon)
CCN(C(=O)COC(=O)c1cc(-c2ccccc2)nc2ccc(Br)cc12)C1CCS(=O)(=O)C1 (configuration not stated)	none
COc1ccc(C2=Nc3ccccc3NC(=O)C2N(C(=O)c2ccnc3ccccc23)c2ccccc2)cc1 (configuration not stated)	none (no result: H9c2 TAG inh, NTR1 ag, MC4R antag cAMP, MC4R barr agon)
COC(=O)C1=C(C)N(Cc2ccccc2)C(=NCc2ccccc2)N[C@H]1c1ccccc1	H9c2 TAG inh 105 | TAG conf 53
CSc1nnc(-c2ccc(NC(=O)CCc3ccccc3)cc2)n1C	none
COc1ccc(Nc2nc3cc(-c4sccc4C)sc3c(=O)n2C)cc1OC	H9c2 TAG inh 57 (no result: NTR1 ag) | TAG conf 71
NS(=O)(=O)c1ccc(CCNc2nn3c(-c4cccc(OC(F)(F)F)c4)cnc3s2)cc1	none (no result: NTR1 ag)
CCOC(Cn1c(SCC(=O)Nc2cc(C)on2)nc2ccccc2c1=O)OCC	none (no result: H9c2 TAG inh)
COc1ccc(Cl)cc1NC(=O)CSc1nnc(COc2ccccc2)n1N	H9c2 TAG inh 54.4 | TAG conf inactive
COC(=O)C1=CN(c2ccc(C)cc2)C(N)=C(C#N)C1c1ccc(OC)cc1 (configuration not stated)	none (no result: H9c2 TAG inh, NTR1 ag, MC4R antag cAMP, MC4R barr agon)
COc1ccc(CC(N)c2csc(NC(=O)c3ccccc3)n2)cc1 (configuration not stated)	none (no result: NTR1 ag)
COc1ccc(C(=O)CN2CCN(CCN3C(=O)c4cccc5cccc(c45)C3=O)CC2)cc1	none
Cc1ccccc1NC(=O)c1cccc(NC(=O)c2ccco2)c1	none
O=C(CSc1nc2ccc(Nc3nc(N4CCOCC4)nc(N4CCOCC4)n3)cc2s1)Nc1ccccc1Cl	H9c2 TAG inh 62 | TAG conf 67
COc1ccc(CC(N)c2csc(NC(=O)c3cccc(OC(F)(F)F)c3)n2)cc1 (configuration not stated)	H9c2 TAG inh 51.5, MC4R barr agon 8.9 (no result: NTR1 ag) | TAG conf inactive
